SR-BI uptake up: activators of SR-BI mediated DiI-HDL uptake, primary screen, ldlA[mSR-BI] CHO cells, DiI fluorescence; 3 h; 100 = double the neutral-control signal; activation, % at 12.5 µM; 320,000 tested, 0.096% active;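 active = mean replicate activation of at least 60% and every replicate at or above 60%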
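Test system: SR-BI-overexpressing, LDLR-lacking CHO cells; Also added: labelled HDL, 10 µg/mL; Measured by: bottom-read cell fluorescence after medium removal, ex 550/em 595 nm; Timing: 3 h uptake period with compound, 37 °C; Buffer or medium: F12, 0.5% BSA, 25 mM HEPES; Doses: single compound concentration, delivered by pin transfer.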
PvdQ inh: P. aeruginosa PvdQ acylase inhibitors, primary screen, biochemical, fluorescence, plate reader and imaging, single point; 340,000 tested, 0.063% active; inhibition, % at 10 µM; purified PvdQ acylase; in the data active = inhibition above about 30%, passing the limit was not always enough
dFosB activator: activators of delta FosB homodimer, primary screen, biochemical, fluorescence polarization, TAMRA-CDK5 oligo, single point; AID 493131, 2011; purified delta FosB; percent of positive-control signal above neutral wells; Protein FosB (Mus musculus), P13346; 340,000 tested, 0.99% active; activation, % at 25 µM;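 active = mean activation above about 17%, with every replicate also reaching it, limit read from the data, passing the limit was not always enough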
Target sequence (P13346 whole entry, looked up): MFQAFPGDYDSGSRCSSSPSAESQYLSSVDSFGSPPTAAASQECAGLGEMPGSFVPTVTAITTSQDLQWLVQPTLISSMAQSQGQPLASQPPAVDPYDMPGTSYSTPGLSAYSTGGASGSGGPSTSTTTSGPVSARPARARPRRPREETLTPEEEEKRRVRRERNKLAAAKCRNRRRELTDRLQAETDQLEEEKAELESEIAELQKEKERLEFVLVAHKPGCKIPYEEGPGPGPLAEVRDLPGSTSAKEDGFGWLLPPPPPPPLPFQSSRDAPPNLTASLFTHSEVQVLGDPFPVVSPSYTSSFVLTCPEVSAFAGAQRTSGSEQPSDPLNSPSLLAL
SR-BI HDL uptake: inhibitors of SR-BI mediated HDL lipid uptake, primary screen, ldlA[mSR-BI] cells, fluorescence, single point | Scavenger receptor class B member 1 (Mus musculus), Q61009 | ldlA[mSR-BI] CHO cells, DiI-HDL uptake fluorescence, 3 h | inhibition, % at 12.5 µM | 320,000 tested, 0.96% active | AID 488896, 2010;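 active = mean replicate inhibition of at least 70% and a set share of replicates each scoring 70 or more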
Ecoli rRNA inh: reduced GFP signal of wild-type E. coli, primary screen, bacterial rRNA inhibitor project, GFP/RFP fluorescence, OD600, single point. E. coli WT GFP vs humanized-ribosome RFP mutants, 24 h; stronger effect = lower value; DMSO median 0, no signal -100. GFP signal change (wild-type ribosome), % (test concentration not listed). 350,000 tested, 1.6% active;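 active = significant combined selectivity score with lowered wild-type GFP, culture density cut under 30%, mutant RFP and density less affected; inactive = any of these conditions unmet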
Xi reactivation: activators of inactive X chromosome reactivation, primary screen, imaging, XiGFP fibroblasts, GFP high-content imaging, set 2; 360,000 tested, 0.055% active; activation, % at 7.58 µM; XiGFP mouse fibroblasts, % GFP-positive cells imaging, 3 d; cells co-treated with 5-aza-dC sensitizer; scaled so ellipticine positive control = 100%;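 active = mean normalized replicate activation at least 10% and every replicate at or above 10%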
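Material: XiGFP fibroblasts, SV40-immortalized. Buffer or medium: DMEM plus 5-aza-dC sensitizer. Compound: single concentration per compound, delivered by pin transfer. Times: 3 days compound exposure. Controls: ellipticine 6 µM.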
Large screens that a line does not name were inactive. Shown are actives, neighbours in structure and some others; about 2.6% of the full set was active somewhere.

CCc1nnc(NC(=O)CSc2nnc(COc3cccc(C)c3)o2)s1	none (no result: Ecoli rRNA inh, Xi reactivation)
O=C(/C=C/c1cccc(Cl)c1)NCCc1ccccc1	none (no result: SR-BI uptake up, SR-BI HDL uptake, Ecoli rRNA inh)
CC(C)(C)c1ccc(OCCCNC2CCCC2)cc1	none
O=C(c1ccc(C(=O)N2CCOCC2)s1)N1CCOCC1	none (no result: Ecoli rRNA inh, Xi reactivation)
O=C(Nc1cccc(Cl)c1)c1ccc2sc([C@@H]3O[C@H](CO)[C@H](O)[C@H](O)[C@H]3O)nc2c1	none (no result: SR-BI uptake up, PvdQ inh, dFosB activator, SR-BI HDL uptake)
Cc1ccc(C(=O)NCC(=O)OCC(=O)Nc2cc(C)c(C)cc2[N+](=O)[O-])cc1	none
Cc1ccccc1C(=O)Nc1ccc(C(=O)N/N=C/c2ccc(O)c(Br)c2)cc1	Ecoli rRNA inh -19
CC(=O)c1c(C)[nH]c(C(=O)OCc2cccc(Cl)c2)c1C	SR-BI HDL uptake 71
Oc1ccc(C[C@H]2CN([C@@H](Cc3ccccc3)CN3CCCC3CN3C(=S)NC[C@@H]3Cc3ccccc3)C(=S)N2CC2CCCCC2)cc1 (some centres not stated)	none (no result: SR-BI uptake up, PvdQ inh, dFosB activator, SR-BI HDL uptake)
CSc1ccccc1C(=O)Nc1ccccc1C(=O)N1CCCC1	none
O=C(NNc1c2ccccc2nc2ccccc12)C(O)c1ccccc1 (configuration not stated)	Ecoli rRNA inh -27
CCOC(=O)N1CCN(c2c(NCCCN(C)c3ccccc3)c(=O)c2=O)CC1	none
COc1ccc(-c2nc(NC(=O)C3CC(=O)N(c4ccc5c(c4)OCCO5)C3)sc2C)cc1 (configuration not stated)	SR-BI HDL uptake 74
COC(=O)Nc1nnc(CC(=O)Nc2ccccc2C)s1	none (no result: Ecoli rRNA inh, Xi reactivation)
CN(/N=C\c1ccc(O)c(O)c1)c1nc(-c2ccccc2)cc(-c2ccccc2)n1	SR-BI HDL uptake 112.0 (no result: Ecoli rRNA inh)
O=S(=O)(c1ccc(F)c(Cl)c1)N1CCCC1	none (no result: Xi reactivation)
CN(C)CCN(Cc1ccccc1)S(=O)(=O)c1ccc(-c2ccc(=O)[nH]n2)s1	none
O=C(Nc1nnc(-c2ccccn2)o1)c1cccc(Cl)c1	Ecoli rRNA inh -54
CCc1nc2ccc(C(=O)N3CCN(c4ccc([N+](=O)[O-])cc4)CC3)cc2nc1CC	Ecoli rRNA inh -23.0
CCOC(=O)N1CCN(CCC(=O)Nc2ccc(Br)c(C)c2)CC1	Ecoli rRNA inh -22.7
O=C(c1ccc(-c2cccc([N+](=O)[O-])c2)o1)N1CCN(c2ccc([N+](=O)[O-])cc2)CC1	SR-BI HDL uptake 71
Cc1ccc(-c2cc(-c3ccc(C)cc3O)[nH]n2)cc1	SR-BI HDL uptake 100
COc1ccccc1NC(=O)c1ccc(C(=O)c2ccccc2)o1	Ecoli rRNA inh -32
O=C(N/N=C/c1cccc([N+](=O)[O-])c1O)C(O)(c1ccccc1)c1ccccc1	Ecoli rRNA inh -18
NC1=NC(c2cn(-c3ccccc3)nc2-c2cccs2)n2c(nc3ccccc32)N1 (configuration not stated)	dFosB activator 37 (no result: Ecoli rRNA inh, Xi reactivation)
CCOc1ccc(NC(=S)NNC(=S)Nc2cccc(C(F)(F)F)c2)cc1	SR-BI HDL uptake 93, Ecoli rRNA inh -28
Cc1cc(C)c2[nH]c(C(=O)Nc3ccc4c(c3)OCO4)cc2c1	none (no result: SR-BI uptake up, SR-BI HDL uptake)
Cc1cc(C)nc(N(C#N)Cc2cccc3ccccc23)n1	none (no result: Ecoli rRNA inh, Xi reactivation)
COc1ccc(/C=C/C(=O)OCC(=O)NCCNC(=O)COC(=O)/C=C/c2ccc(OC)cc2)cc1	none
C[C@H](CO)N1C[C@H](C)[C@H](CN(C)S(=O)(=O)c2cccs2)OCCCC[C@H](C)Oc2ccc(NS(C)(=O)=O)cc2C1=O	none (no result: SR-BI uptake up, PvdQ inh, dFosB activator, SR-BI HDL uptake)
CCCC(=O)Nc1c(-c2ccccc2)c(=O)c(C)nn1-c1ccc(C)cc1	SR-BI uptake up 315
Cc1cc(-c2nnn(CCCOC(C)(C)C)c2C)ccc1-c1cn(CCCOC(C)(C)C)nn1	none (no result: SR-BI uptake up, PvdQ inh, dFosB activator, SR-BI HDL uptake)
c1ccc(N=Nc2ccc3cccccc2-3)cc1	Ecoli rRNA inh -20

Screens deposited in PubChem BioAssay by Broad Institute.
